The source of these data is ChEMBL document CHEMBL1128325, “Microsphere formation in a series of derivatized alpha-amino acids: properties, molecular modeling, and oral delivery of salmon calcitonin” (J Med Chem, 1995).

SMILES strings stand for the structures.

A short description of one data set: Partition coefficient (logP). It counts as physicochemical. As to conditions: octanol/water. Summed up: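 Computed rather than measured: derived from the reported experimental log P values of the parent amino acids by adding fragment constants for the N-substituent.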
Take `CC(=O)NC(Cc1ccccc1)C(=O)O` (stereo unspecified) [AFALANINE]: the logP is -0.7.

Still in this data set, the particulars now being: octanol/water; read-out: logP.
Regarding `NC(=O)C(Cc1ccccc1)NC(=O)c1ccccc1` (stereo unspecified), the logP is -1.89.
Take `O=C(NCCCC(NC(=O)c1ccccc1)C(=O)O)c1ccccc1` (stereo unspecified): the logP is -1.29.
Same read-out and setting: the result for `CC(C)CC(NC(=O)c1ccccc1)C(=O)O` (stereo unspecified) reads -0.91.
For `O=C(O)CCC(NC(=O)c1ccccc1)C(=O)O` (stereo unspecified), the logP was -2.29.
The same measure, in the same setting: the result for `O=C(NC(Cc1ccccc1)C(=O)O)c1ccccc1` (stereo unspecified) reads -0.63; that for `O=C(CC(=O)c1ccccc1)NC(Cc1ccccc1)C(=O)O` (stereo unspecified), -1.34.
Take `CC(C)C(NS(=O)(=O)c1ccccc1)C(=O)O` (stereo unspecified): the logP was -1.8.
Regarding `O=C(NC(Cc1ccccc1)C(=O)O)C1CCCCC1` (stereo unspecified), the logP is -0.27.
Still for that read-out and setting: the result for `O=C(NC(Cc1ccc(O)cc1)C(=O)O)c1ccccc1` (stereo unspecified) reads -2.24.
As for `COC(=O)C(Cc1ccccc1)NC(=O)c1ccccc1` (stereo unspecified), the logP is -0.13.
Turning to `NCCCCC(NC(=O)c1ccccc1)C(=O)O` (stereo unspecified), the logP was -2.02.
`COC(=O)C(Cc1ccccc1)NC(C)=O` (stereo unspecified): the logP is -0.2.
Still for that read-out and setting: the result for `O=CNC(Cc1ccccc1)C(=O)O` (stereo unspecified) reads -1.21; that for `CC(C)CC(NS(=O)(=O)c1ccccc1)C(=O)O` (stereo unspecified), -1.69; that for `NCCCCC(NS(=O)(=O)c1ccccc1)C(=O)O` (stereo unspecified), -2.8.
In the case of `CC(C)C(NC(=O)c1ccccc1)C(=O)O` (stereo unspecified), the logP is -1.3.
Same read-out and setting: the result for `CN(C)C(Cc1ccccc1)C(=O)O` (stereo unspecified) reads -0.43; that for `O=C(NC(Cc1ccccc1)C(=O)O)c1ccccc1O` (stereo unspecified), -0.53.
Still for that read-out and setting: the result for `O=C(O)C(Cc1ccccc1)NS(=O)(=O)c1ccccc1` (stereo unspecified) reads -1.41; that for `CC(NC(=O)c1ccccc1)C(=O)O` (stereo unspecified), -2.14; that for `NCCCC(NC(=O)c1ccccc1)C(=O)O` (stereo unspecified), -2.09.
Turning to `O=C(O)CC(NC(=O)c1ccccc1)C(=O)O` (stereo unspecified), the logP was -2.79.
On the same count and under the same terms, the result for `O=C([O-])CNC(=O)c1ccccc1.[Na+]` reads -2.68.
For `CC(=O)NC(Cc1ccccc1)C(N)=O` (stereo unspecified), the logP was -1.76.
In the case of `O=C(NC(Cc1ccccc1)C(=O)O)OCc1ccccc1` (stereo unspecified), the logP is -1.11.
For the molecule `O=C(O)C(CO)NS(=O)(=O)c1ccccc1` (stereo unspecified), the logP was -3.98.
Still for that read-out and setting: the result for `O=C(NCCCCC(NC(=O)c1ccccc1)C(=O)O)c1ccccc1` (stereo unspecified) reads -1.22; that for `O=C(NC(Cc1ccccc1)C(=O)O)C1CCCC1` (stereo unspecified), -0.77; that for `CNC(Cc1ccccc1)C(=O)O` (stereo unspecified), -0.93.
The same measure, in the same setting: the result for `O=C(Cc1ccccc1)NC(Cc1ccccc1)C(=O)O` (stereo unspecified) reads -0.13.
